# Assay outcomes (PubChem BioAssay)
# NR2E3 ag-1: human photoreceptor-specific nuclear receptor agonism; Q9Y5X4; CHO-S Gal4-NCOR/VP16-NR2E3 two-hybrid, luciferase; inhibition of corepressor binding, % at 3.98 µM; 360,000 compounds, 0.35% hits;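 active = inhibition above the mean of all tested compounds plus 3 SD, cut at about 70% in these data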;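 also: higher means lower luciferase signal from less NR2E3 corepressor binding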
# NR2F2 inh: inhibitors of human COUP-TFII (NR2F2); HEK293T NGFI-A luciferase reporter, luminescence; P24468; inhibition, % at 8.6 µM; 370,000 compounds, 0.7% hits;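 active = inhibition above a per-plate cutoff, mean inhibition of test wells between control levels plus 3 SD, cut at about 38% in these data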;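 also: cells cotransfected with COUP-TFII expression vector driving the NGFI-A reporter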
# NR2E3 ag-2: activates human photoreceptor nuclear receptor NR2E3 | AID 2300 | 320,000 compounds, 0.12% hits | GST-NR2E3/biotin-RetCOR TR-FRET, 1536-well | inhibition of corepressor binding, % at 4.78 µM | Q9Y5X4;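 active = percent inhibition above the cutoff of mean plus 3 SD of all tested compounds, set per screening campaign, cut at about 20% in these data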
#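 Material – GST-tagged NR2E3 plus biotinylated RetCOR corepressor · Quantity – NR2E3 fusion 1.35 nM · Times – 5 h incubation at 4 °C · Medium – pH 7.5 Tris-based buffer · Technique – TR-FRET, Eu(K)-anti-GST donor, streptavidin-D2 acceptor, ex 340, em 617/671 nm · Benchmarks – high control biotin, low control 0.6% DMSO · Format – 1536-well plates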
# GalR3 antag: blocks the human galanin receptor 3 | O60755 | HEK293 GalR3-CNG cAMP membrane potential fluorescence; galR3 body fused to GalR1 C-terminus | inhibition, % at 3 µM | 360,000 compounds, 0.44% hits;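 active = inhibition above the screen-wide average plus 3 SD, cut at about 13% in these data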;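 also: forskolin and galanin both at EC90 stimulate the cells; cAMP rise reported by CNG channel membrane potential dye signal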
# CHT allo act: allosterically activates the human high affinity choline transporter; CHT-expressing cells, membrane potential dye, choline EC20; hits give high values; LV-AA mutant CHT in HEK293 cells; Q9GZV3; B-score at 10 µM; 310,000 compounds, 0.49% hits;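 active = initial fluorescence not abnormally high and integrated response B-score, plate-corrected, over 3 SD above library mean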
# Target sequence (Q9GZV3 whole entry, looked up): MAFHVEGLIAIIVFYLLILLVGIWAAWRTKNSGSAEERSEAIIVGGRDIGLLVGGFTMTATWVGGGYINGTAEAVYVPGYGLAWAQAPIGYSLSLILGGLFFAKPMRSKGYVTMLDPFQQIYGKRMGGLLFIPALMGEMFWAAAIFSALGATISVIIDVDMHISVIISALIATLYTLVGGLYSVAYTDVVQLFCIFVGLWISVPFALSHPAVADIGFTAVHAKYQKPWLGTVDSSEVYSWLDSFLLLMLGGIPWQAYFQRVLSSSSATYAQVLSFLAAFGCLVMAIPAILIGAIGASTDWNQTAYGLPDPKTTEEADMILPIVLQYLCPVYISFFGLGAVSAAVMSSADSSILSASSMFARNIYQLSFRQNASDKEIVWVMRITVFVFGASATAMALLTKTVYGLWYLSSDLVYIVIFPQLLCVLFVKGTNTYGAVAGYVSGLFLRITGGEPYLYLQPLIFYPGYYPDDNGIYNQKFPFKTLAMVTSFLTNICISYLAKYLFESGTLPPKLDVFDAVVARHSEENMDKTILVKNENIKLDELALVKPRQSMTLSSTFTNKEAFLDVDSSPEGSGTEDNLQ
# CHT inh: inhibits the human high affinity choline transporter; CHT-expressing cells, membrane potential dye, choline response; hits give low values; B-score at 10 µM; 310,000 compounds, 0.86% hits;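 active = B-score over 3 SD under the library average, and starting fluorescence ratio not unusually high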;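 also: choline stimulus applied at its EC90 after an EC20 pre-addition; B-score computed on integrated fluorescence ratio after choline addition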
# GalR3 conf: confirmation of human galanin receptor 3 antagonists; AID 652245; shares compounds with GalR3 antag; inhibition, % at 3 µM; 1,600 compounds, 59% hits; HEK293 GalR3 CNG cAMP biosensor, membrane potential fluorescence; galR3 fused to GalR1 carboxy tail; challenged with forskolin and galanin at EC90;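 active = inhibition above the primary screen's cutoff, the mean inhibition of all screened compounds plus 3 SD, cut at about 13% in these data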
# HEK-CNG parental: parental cell agonism counter-screen for GalR3 antagonists. activation, % at 3 µM. shares compounds with GalR3 antag. HEK293-CNG parental cells, cAMP membrane potential fluorescence; normalised: DMSO wells 0%, forskolin wells 100%. 1,600 compounds, 10% hits; in the data active = activation above about 1.3%
# Hits are given with their value; i = inactive; nt = no result shown. Hits are enriched below; roughly 2.3% of the tested compounds scored in any of these assays.
SMILES,NR2E3 ag-1,NR2F2 inh,NR2E3 ag-2,GalR3 antag,CHT allo act,CHT inh,GalR3 conf,HEK-CNG parental
Cc1cc(C(=O)COC(=O)C2=NNC(=O)CC2)c(C)n1-c1ccccc1,i,i,i,i,i,i,nt,nt
Cc1ccccc1NC(=O)c1cc(S(=O)(=O)N2CCOCC2)ccc1F,i,i,i,14,i,i,i,i
CCOc1ccc2[nH]c(=O)c(CN(Cc3ccco3)C(CC)c3nnnn3Cc3ccccc3)cc2c1 (stereo not given),i,i,i,24,i,i,i,i
O=C(CN(Cc1cccs1)C(=O)CSc1nnc(COc2ccccc2)o1)NC1CCCCC1,i,i,i,13,i,i,i,i
COc1ccc(S(=O)(=O)N2CCN(C(=O)CSc3nc4ccccc4nc3N3CCCCC3)CC2)cc1,nt,i,nt,nt,nt,nt,nt,nt
Nn1c(SCC(=O)Nc2ccccc2-c2ccccc2)nnc1-c1n[nH]c2c1CCC2,nt,i,nt,nt,nt,nt,nt,nt
O=C1NC(=O)C(c2ccccc2[N+](=O)[O-])=C1Nc1ccc(O)c(Cl)c1,i,i,i,13,i,i,i,i
CC(=O)N1CCc2cc(S(=O)(=O)N3CCc4ccccc4C3)ccc21,i,i,i,i,i,i,nt,nt
CCOc1ccc(S(=O)(=O)Nc2nc3ccccc3nc2N2CCN(C)CC2)cc1,i,i,i,20,i,i,17,i
Cc1ccc(/C=N/NC(=O)c2n[nH]c3c2CCCC3)cc1,i,i,i,i,i,i,nt,nt
COc1ccc(CN(CCN2CCOCC2)C(=O)c2cc(F)ccc2F)cc1OC,nt,i,nt,nt,nt,nt,nt,nt
COc1cccc(-n2c(C)c(C(C)=O)c(C(C)=O)c2C)c1,i,i,i,15,i,i,i,i
Cc1ccc(SCc2[nH]nc3c2C(c2cccnc2)C(C#N)=C(N)O3)cc1 (stereo not given),i,i,i,i,i,i,nt,nt
COc1ccc(/C=C2/CN(Cc3ccc(OC)cc3OC)C3=N[C@H](c4ccccc4)CC(=O)N32)cc1,nt,i,nt,nt,nt,nt,nt,nt
O=S(=O)(c1ccc(Cl)s1)N1CCN(CCc2ccccc2)CC1,i,i,i,i,i,i,nt,nt
CC(C)c1ccc(S(=O)(=O)/N=C2/C=C(Sc3ncn[nH]3)C(=O)c3ccccc32)cc1,i,nt,i,nt,i,i,nt,nt
CN(C)S(=O)(=O)c1ccc(Cl)c(C(=O)NCCNC(=O)c2cc(S(=O)(=O)N(C)C)ccc2Cl)c1,i,i,i,13,i,i,i,i
O=C(Nc1ccccc1)c1ccc(CN2CCc3ccccc3C2)cc1,i,i,i,92.0,i,i,102.3,i
Cn1c(N)c(C(=O)COC(=O)CC(NC(=O)c2ccccc2Cl)c2ccccc2)c(=O)n(C)c1=O (stereo not given),i,i,i,14,i,i,i,i
CC1CCCCN1S(=O)(=O)c1ccc(S(=O)(=O)N(Cc2ccccc2)Cc2ccco2)cc1 (stereo not given),i,i,i,13,i,i,i,i
CCCCC[C@H](O)/C=C/C1C(=O)C=C[C@H]1C/C=C\CCCC(=O)OC (stereo not given in full),i,i,nt,64,nt,nt,80,i
COC(=O)[C@H](CC(C)C)N1Cc2nnn(Cc3ccccc3)c2-c2cc(F)ccc2S1(=O)=O,nt,i,nt,nt,nt,nt,nt,nt
CC(C)(C)CN1C(N)=NC[C@@H]1Cc1ccccc1,i,i,i,nt,i,i,i,i
CC(C)CNS(=O)(=O)/C=C/c1ccc(F)cc1CNC(=O)OC(C)(C)C,nt,i,nt,nt,nt,nt,nt,nt
NNC(=O)c1cc2c(N3CCC(Cc4ccccc4)CC3)ncnc2s1,i,i,i,29,i,i,21,i
SMILES,NR2E3 ag-1,NR2F2 inh,NR2E3 ag-2,GalR3 antag,CHT allo act,CHT inh,GalR3 conf,HEK-CNG parental
COC(=O)c1cc(S(=O)(=O)N2CCC(c3ccccc3)C2)c[nH]1 (stereo not given),i,i,i,i,i,i,nt,nt
N/C(=N\NS(=O)(=O)c1ccccc1)c1ccccn1,i,i,i,i,i,i,nt,nt
CC(C)N1CCc2c(sc(NC(=S)NC(=O)c3ccccc3)c2C#N)C1,i,i,i,i,i,i,nt,nt
CC(=O)Nc1nc2ncccn2c1-c1ccc(F)c(F)c1,nt,i,nt,nt,nt,nt,nt,nt
COc1ccc(-c2cnc3c(NC(C)=O)cc(-c4ccccc4OC)cn23)cc1OC,i,i,nt,13,nt,nt,18,i
CCN(CC)S(=O)(=O)c1cccc(NC(=O)COC(=O)c2n[nH]c(=O)c3ccccc23)c1,i,i,i,15,i,i,51,i
Cc1noc(C(=O)Nc2ccc3c(c2)OCO3)c1Cl,i,i,i,i,i,i,nt,nt
C(=N/N1CCN(c2ccccc2)CC1)/c1ccco1,nt,i,nt,nt,nt,nt,nt,nt
COc1cc(OC)cc(C(=O)NCC(=O)NCCN2C(=O)S/C(=C\c3ccc4c(c3)OCO4)C2=O)c1,i,i,nt,13.0,nt,nt,i,i
COCCCN1C(=O)[C@H](CC(=O)NCc2ccc(OC)c(OC)c2)[C@]2(C(=O)OC)CCCCC=C12,nt,i,nt,nt,nt,nt,nt,nt
Cc1ccc(-c2[nH]ncc2/C=N/n2c(COc3ccccc3)nc3ccccc3c2=O)cc1,i,i,i,i,i,i,nt,nt
FC(F)(F)c1cccc(Sc2cc(C(F)(F)F)nc(-c3ccccn3)n2)c1,i,i,i,i,i,i,nt,nt
CCOC(=O)[C@]12CCCCC/C=C\1N(CCc1ccc(Cl)cc1)C(=O)[C@H]2CC(=O)NCC12CC3CC(CC(C3)C1)C2,nt,i,nt,nt,nt,nt,nt,nt
Cc1ccc(C(=O)CSc2cc(C)nc(SCC(=O)c3ccccc3)n2)cc1,i,i,i,i,i,i,nt,nt
CCOCCCNS(=O)(=O)c1ccc(NC(=O)c2ccccc2)cc1,i,i,i,64.6,i,i,i,i
CS(=O)(=O)c1ncc(Cl)c(C(=O)Nc2ccc3ccccc3c2)n1,i,i,nt,20,nt,nt,i,i
Cc1cc(N2CCN(Cc3cn(C)nc3-c3cccc(Cl)c3)CC2)cc(C)n1,i,i,i,i,i,i,nt,nt
O=S1(=O)c2ccc(Br)cc2OC[C@@H](Cc2ccccc2)N1Cc1cn(Cc2ccc(C(F)(F)F)cc2)nn1,nt,i,nt,nt,nt,nt,nt,nt
O=C(CCCCl)Oc1ccc2cc(-c3ccc4ccccc4n3)c(=O)oc2c1,i,i,i,14,i,i,13,i
CC(=O)NC(Cc1c[nH]c2ccccc12)C(=O)OCC(=O)Nc1ccc2c(c1)OCO2 (stereo not given),i,i,i,15,i,i,i,i
CC(C)(C)N1Cc2nnn(Cc3ccccc3)c2-c2cc(N3CCCC3)ccc2S1(=O)=O,nt,i,nt,nt,nt,nt,nt,nt
O=C(/C=C/c1cn(-c2ccccc2)nc1-c1cccnc1)NCCN1CCOCC1,i,i,i,17.8,i,i,14.0,i
FC(F)(F)c1cc(-c2ccccc2)nc(N2CCCCCC2)n1,i,i,i,15,i,i,i,i
COc1ccc(NC(=O)c2ccc(-c3c(C)noc3C)c3ccoc23)cn1,i,i,nt,44.0,nt,nt,i,i
CCc1ccc(NC(=O)c2n[nH]c(=O)c3ccccc23)cc1,i,i,i,14.7,i,i,i,i
O=C(OC12CCCN(C1)/C(=C/c1cccnc1)C2)C1CCCCC1 (stereo not given),nt,i,nt,nt,nt,nt,nt,nt
N#Cc1c(N)nc2c3c(sc(=N)c2c1N)NC(=O)CC3c1ccccc1 (stereo not given),i,i,i,21.9,i,i,24.7,i
